{"source": "ChEMBL document CHEMBL4043264", "about": "“Design, synthesis, X-ray studies, and biological evaluation of novel macrocyclic HIV-1 protease inhibitors involving the P1'-P2' ligands” (Bioorg Med Chem Lett, 2017)", "key": {"[1]": {"tested_on": "Human immunodeficiency virus 1", "test": "Antiviral activity against HIV-1 harboring protease I50V mutant", "assay_type": "functional"}, "[2]": {"tested_on": "Human immunodeficiency virus 1", "test": "Antiviral activity against wild type HIV-1 NL4-3 infected in human MT4 cells assessed as reduction in p24 Gag protein production", "assay_type": "functional, cell-based", "conditions": "Human immunodeficiency virus 1, NL4-3, MT4"}, "[3]": {"tested_on": "Human immunodeficiency virus 1", "test": "Antiviral activity against darunavir-resistant HIV1 harboring protease L10I/[…]K20R/L24I/V32I/M36I/M46L/L63P/V82A/L89M mutant infected in human MT4 cells assessed as reduction in p24 Gag protein production", "assay_type": "functional, cell-based", "conditions": "Human immunodeficiency virus 1, MT4", "method_in_brief": "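MT-4 cells (1×10^4) infected with 50 TCID₅₀ of wild-type HIV-1 NL4-3 or the DRV-resistant variant HIV-1 DRV^R P20 (protease L10I/I15V/K20R/L24I/V32I/M36I/M46L/L63P/V82A/L89M). Cells then cultured with various concentrations of each protease inhibitor. IC50 determined from p24 assay. Each assay run in triplicate. Values are means of three independent experiments, with fold-change relative to wild type.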"}, "[4]": {"test": "Inhibition of HIV-1 protease using fluorogenic substrate by fluorescence assay", "set-up": "species or system Human immunodeficiency virus 1"}, "[5]": {"tested_on": "Human immunodeficiency virus 1", "test": "Anti-viral activity against HIV-1 LAI infected in human MT2 cells assessed as reduction in p24 Gag protein production", "assay_type": "functional, cell-based", "conditions": "Human immunodeficiency virus 1, M:B_Lai"}, "[6]": {"test": "Ratio of IC50 for darunavir-resistant HIV1 harboring protease L10I/I15V/K20R/L24I/V32I/M36I/M46L/L63P/V82A/L89M mutant infected in human MT4 cells to IC50 for wild type HIV1 NL4-3 infected in human MT4 cells", "assay_type": "functional"}, "[7]": {"test": "Inhibition of wild-type HIV-1 protease", "set-up": "species or system Human immunodeficiency virus 1"}}}
{"compound": "CC(C)CN(C[C@@H](O)[C@H](Cc1ccccc1)NC(=O)O[C@H]1CO[C@H]2OCC[C@H]21)S(=O)(=O)c1ccc(N)cc1", "values": [{"measurement": "IC50", "setting": "[1]", "value": 1.6, "unit": "nM"}]}
{"compound": "Nc1ccc2c(c1)COCCCCCCCN(C[C@@H](O)[C@H](Cc1ccccc1)NC(=O)O[C@H]1CO[C@H]3OCC[C@H]31)S2(=O)=O", "values": [{"measurement": "IC50", "setting": "[2]", "value": 1.5, "unit": "nM"}, {"measurement": "IC50", "setting": "[3]", "value": 20, "unit": "nM"}, {"measurement": "Ki", "setting": "[4]", "value": 0.014, "unit": "nM"}, {"measurement": "IC50", "setting": "[5]", "value": 2, "unit": "nM"}, {"measurement": "Ratio IC50", "setting": "[6]", "value": 13}]}
{"compound": "COc1ccc2c(c1)OCCCCCOCCN(C[C@@H](O)[C@H](Cc1ccccc1)NC(=O)O[C@H]1CO[C@H]3OCC[C@H]31)S2(=O)=O", "values": [{"measurement": "Ki", "setting": "[4]", "value": 4.21, "unit": "nM"}]}
{"compound": "COc1ccc2c(c1)OCC/C=C/CN1C(=O)CC[C@@H]1CN(C[C@@H](O)[C@H](Cc1ccccc1)NC(=O)O[C@H]1CO[C@H]3OCC[C@H]31)S2(=O)=O", "values": [{"measurement": "Ki", "setting": "[4]", "value": 0.47, "unit": "nM"}, {"measurement": "IC50", "setting": "[5]", "value": 176, "unit": "nM"}]}
{"compound": "COc1ccc2c(c1)COC/C=C\\CCCCCN(C[C@@H](O)[C@H](Cc1ccccc1)NC(=O)O[C@H]1CO[C@H]3OCC[C@H]31)S2(=O)=O", "values": [{"measurement": "Ki", "setting": "[4]", "value": 0.64, "unit": "nM"}]}
{"compound": "COc1ccc2c(c1)OCCCCCCN(S(C)(=O)=O)CCN(C[C@@H](O)[C@H](Cc1ccccc1)NC(=O)O[C@H]1CO[C@H]3OCC[C@H]31)S2(=O)=O", "values": [{"measurement": "Ki", "setting": "[4]", "value": 13.3, "unit": "nM"}]}
{"compound": "COc1ccc2c(c1)COCCCCCCCN(C[C@@H](O)[C@H](Cc1ccccc1)NC(=O)O[C@H]1CO[C@H]3OCC[C@H]31)S2(=O)=O", "values": [{"measurement": "IC50", "setting": "[2]", "value": 3.6, "unit": "nM"}, {"measurement": "IC50", "setting": "[3]", "value": 240, "unit": "nM"}, {"measurement": "Ki", "setting": "[4]", "value": 0.062, "unit": "nM"}, {"measurement": "IC50", "setting": "[5]", "value": 5.3, "unit": "nM"}, {"measurement": "Ratio IC50", "setting": "[6]", "value": 67}]}
{"compound": "COc1ccc2c(c1)COC/C=C\\CCCCN(C[C@@H](O)[C@H](Cc1ccccc1)NC(=O)O[C@H]1CO[C@H]3OCC[C@H]31)S2(=O)=O", "values": [{"measurement": "Ki", "setting": "[4]", "value": 0.029, "unit": "nM"}, {"measurement": "IC50", "setting": "[5]", "value": 54, "unit": "nM"}]}
{"compound": "COc1ccc2c(c1)OCCCCCN1C(=O)CC[C@H]1CN(C[C@@H](O)[C@H](Cc1ccccc1)NC(=O)O[C@H]1CO[C@H]3OCC[C@H]31)S2(=O)=O", "values": [{"measurement": "Ki", "setting": "[4]", "value": 27, "unit": "nM"}, {"measurement": "IC50", "setting": "[5]", "value": "> 1000", "unit": "nM"}]}
{"compound": "COc1ccc2c(c1)COCCCCCCCCN(C[C@@H](O)[C@H](Cc1ccccc1)NC(=O)O[C@H]1CO[C@H]3OCC[C@H]31)S2(=O)=O", "values": [{"measurement": "Ki", "setting": "[4]", "value": 0.062, "unit": "nM"}, {"measurement": "IC50", "setting": "[5]", "value": 31, "unit": "nM"}]}
{"compound": "COc1ccc2c(c1)OCCCCCN1C(=O)CC[C@@H]1CN(C[C@@H](O)[C@H](Cc1ccccc1)NC(=O)O[C@H]1CO[C@H]3OCC[C@H]31)S2(=O)=O", "values": [{"measurement": "Ki", "setting": "[4]", "value": 0.46, "unit": "nM"}, {"measurement": "IC50", "setting": "[5]", "value": 122, "unit": "nM"}]}
{"compound": "COc1ccc2c(c1)COC/C=C/CCCCN(C[C@@H](O)[C@H](Cc1ccccc1)NC(=O)O[C@H]1CO[C@H]3OCC[C@H]31)S2(=O)=O", "values": [{"measurement": "Ki", "setting": "[4]", "value": 0.015, "unit": "nM"}, {"measurement": "IC50", "setting": "[5]", "value": 46, "unit": "nM"}]}
{"compound": "COc1ccc2c(c1)OCCCCCN(S(C)(=O)=O)CCN(C[C@@H](O)[C@H](Cc1ccccc1)NC(=O)O[C@H]1CO[C@H]3OCC[C@H]31)S2(=O)=O", "values": [{"measurement": "Ki", "setting": "[4]", "value": 33.3, "unit": "nM"}]}
{"compound": "COc1ccc2c(c1)OCCCCCCOCCN(C[C@@H](O)[C@H](Cc1ccccc1)NC(=O)O[C@H]1CO[C@H]3OCC[C@H]31)S2(=O)=O", "values": [{"measurement": "Ki", "setting": "[4]", "value": 9.85, "unit": "nM"}, {"measurement": "IC50", "setting": "[5]", "value": "> 1000", "unit": "nM"}]}
{"compound": "COc1ccc2c(c1)OCC/C=C\\CN1C(=O)CC[C@@H]1CN(C[C@@H](O)[C@H](Cc1ccccc1)NC(=O)O[C@H]1CO[C@H]3OCC[C@H]31)S2(=O)=O", "values": [{"measurement": "Ki", "setting": "[4]", "value": 13.2, "unit": "nM"}, {"measurement": "IC50", "setting": "[5]", "value": 22, "unit": "nM"}]}
{"compound": "COc1ccc2c(c1)COC/C=C/CCCCCN(C[C@@H](O)[C@H](Cc1ccccc1)NC(=O)O[C@H]1CO[C@H]3OCC[C@H]31)S2(=O)=O", "values": [{"measurement": "Ki", "setting": "[4]", "value": 0.55, "unit": "nM"}]}
{"compound": "COc1ccc(S(=O)(=O)N(CC(C)C)C[C@@H](O)[C@H](Cc2ccccc2)NC(=O)O[C@H]2CO[C@H]3OCC[C@H]32)cc1", "values": [{"measurement": "Ki", "setting": "[7]", "value": 0.014, "unit": "nM"}, {"measurement": "IC50", "setting": "[1]", "value": 1.2, "unit": "nM"}]}
